LYPLA2 counter – LYPLA2 inhibitors, primary screen, counter-screen for PME1 inhibitor project, biochemical, fluorescence polarization, FP-Rh probe ABPP; Acyl-protein thioesterase 2 (Homo sapiens), O95372; recombinant LYPLA2; inhibition, % at 5.9 µM; hit rate 0.38% among 320,000;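 active means inhibition above the screen-wide mean plus 3 SD, limit set per campaign, cut at about 26% in these data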;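 further: 0% = LYPLA2 with DMSO and 100% = wells lacking LYPLA2 enzyme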
Target sequence (O95372 whole entry, looked up): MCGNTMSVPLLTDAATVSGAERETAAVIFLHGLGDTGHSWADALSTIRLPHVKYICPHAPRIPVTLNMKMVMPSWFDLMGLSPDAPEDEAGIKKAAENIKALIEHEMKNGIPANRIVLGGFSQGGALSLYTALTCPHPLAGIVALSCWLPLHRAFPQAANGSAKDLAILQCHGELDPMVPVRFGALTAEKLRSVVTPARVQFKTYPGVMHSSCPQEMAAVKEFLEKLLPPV
PME-1 inh – PME-1 inhibitors via competitive probe labeling, primary screen, biochemical, fluorescence polarization, FP-Rh probe, HTS. Protein phosphatase methylesterase 1 (Homo sapiens), Q9Y570. AID 2130, 2009. hit rate 0.53% among 320,000. inhibition, % at 5.9 µM. recombinant PME-1;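 active means inhibition above the campaign mean of all compounds plus 3 SD, cut at about 26% in these data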;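 further: competitive labeling of PME-1 active site by serine hydrolase directed probe; 0% = PME-1 with DMSO and 100% = wells lacking PME-1 enzyme; inhibitors block probe labeling so polarization falls and inhibition rises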
LYPLA1 inh – LYPLA1 inhibitors, primary screen, counter-screen for PME1 inhibitor project, biochemical, fluorescence polarization, FP-Rh probe ABPP; recombinant LYPLA1; inhibition, % at 5.9 µM; hit rate 0.16% among 320,000; Acyl-protein thioesterase 1 (Homo sapiens), O75608;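 active means inhibition above the mean of all tested compounds plus 3 SD, set per campaign, cut at about 14% in these data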;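 further: inhibitors block serine hydrolase probe labeling of LYPLA1 so polarization falls; 0% = enzyme with DMSO and 100% = wells lacking LYPLA1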
Target sequence (O75608 whole entry, looked up): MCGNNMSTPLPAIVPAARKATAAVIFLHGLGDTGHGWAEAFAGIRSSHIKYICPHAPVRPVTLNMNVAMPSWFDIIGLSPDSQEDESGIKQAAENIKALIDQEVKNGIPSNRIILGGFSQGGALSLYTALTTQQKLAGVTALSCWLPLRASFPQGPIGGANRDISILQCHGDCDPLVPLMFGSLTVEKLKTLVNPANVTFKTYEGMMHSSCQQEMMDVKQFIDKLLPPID
RBBP9 inh – human RBBP9 inhibitors, primary screen, biochemical, fluorescence polarization, FP-Rh probe, HTS | recombinant RBBP9 | hit rate 0.2% among 220,000 | inhibition, % at 7.94 µM | Serine hydrolase RBBP9 (Homo sapiens), O75884;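 active means inhibition above the campaign mean of all tested compounds plus 3 SD, cut at about 14% in these data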;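 further: plate controls were DMSO wells with RBBP9 for no effect and wells lacking RBBP9 protein for full effect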
Target sequence (O75884 whole entry, looked up): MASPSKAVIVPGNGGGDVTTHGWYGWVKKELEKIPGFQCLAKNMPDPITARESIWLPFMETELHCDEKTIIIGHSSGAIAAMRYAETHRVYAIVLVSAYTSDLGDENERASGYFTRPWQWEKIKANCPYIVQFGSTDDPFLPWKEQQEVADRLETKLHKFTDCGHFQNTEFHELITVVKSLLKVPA
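Material: RBBP9 protein. Amount: RBBP9 at 2.5 µM in dispensed solution, before mixing. Schedule: 30 min then 45 min, 25 °C. Medium: Tris buffer pH 8.0, NaCl, Pluronic. Measured by: fluorescence polarization. Measure: percent inhibition from mP, scaled between DMSO and no-protein wells. Replication: one well per compound.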
PAD4 inh – human PAD4 inhibitors, primary screen, biochemical, fluorescence polarization, 1536-well format; Protein-arginine deiminase type-4 (Homo sapiens), Q9UM07; recombinant PAD4, RCA probe fluorescence polarization; inhibition, % at 6.36 µM; hit rate 0.41% among 330,000; AID 485272, 2010;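 active means percent inhibition above a cutoff equal to the mean of all tested compounds plus 3 SD, cut at about 15% in these data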;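 further: 0% = PAD4 with RCA probe and DMSO and 100% = probe without PAD4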
Fam108B inh – mouse Fam108B serine hydrolase inhibitors, primary screen, counter-screen for RBBP9 inhibitor project, biochemical, fluorescence polarization; AID 1947, 2009; inhibition, % at 9.51 µM; hit rate 0.33% among 300,000; recombinant Fam108B, FP-Rh probe fluorescence polarization;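 active means inhibition above the screen mean inhibition plus 3 SD, computed separately per campaign, cut at about 18% in these data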;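 further: inhibitors lower polarization as less probe binds the enzyme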
LYPLA1 confirm – LYPLA1 inhibitors, retest, confirmation, counter-screen for PME1 inhibitor project, biochemical, fluorescence polarization, FP-Rh probe ABPP | AID 2233, 2010 | recombinant LYPLA1 | inhibition, % at 5.9 µM | hit rate 69% among 480 | shares compounds with LYPLA1 inh;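 active means mean inhibition across replicates above the hit cutoff set in the primary screen, cut at about 15% in these data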;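 further: loss of FP-Rh probe labeling of LYPLA1 seen as lower polarization; 0% = LYPLA1 with DMSO and 100% = wells lacking LYPLA1 enzyme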
* hit, by the source's call; nt = no result given. Compounds with a hit are over-represented: about 1.3% of the library has one in this group of screens.

SMILES	LYPLA2 counter	PME-1 inh	LYPLA1 inh	RBBP9 inh	PAD4 inh	Fam108B inh	LYPLA1 confirm
O=C(N=Nc1c(O)[nH]c2ccccc12)c1cccc(S(=O)(=O)N2CCCCC2)c1	-8	4	-4	-4	-1	0	nt
NC(=O)c1cc(S(=O)(=O)NCc2cccc(Br)c2)cs1	2	1	15*	nt	2	2	-5
O=c1/c(=C/c2ccccn2)sc2nc3ccccc3n12	6	-1	4	4	3	0	nt
Nc1cccc(Oc2ccc3c(c2)C(=O)NC3=O)c1	9	1	1	nt	1	7	nt
COc1ccc(-c2nnc(Nc3nc4c(OC)cccc4s3)o2)cc1	18	-27	17*	-1	-8	1	41*
CN1C2CCC1CC(NS(=O)(=O)c1ccc(C#N)cc1)C2 (stereo not drawn)	-9	0	-3	nt	-4	0	nt
O=C(Nc1ccc2nc(-c3ccco3)c(-c3ccco3)nc2c1)NC1CC1	nt	nt	nt	-2	nt	nt	nt
CC(=O)N1CCN(C(=O)COc2ccc(N(C)S(=O)(=O)c3cccs3)cc2)CC1	4	6	24*	3	4	-1	-2
Cc1cccc(C(=O)NC(=S)Nc2ccc(Cc3ccncc3)cc2)c1	25	-5	0	-8	2	-8	nt
NC(=O)C1=C[C@@H](c2ccc(C(F)(F)F)cc2)C[C@@H](OCc2ccc(CO)cc2)O1	-11	-3	-1	-3	-1	0	nt
COc1ccc2[nH]c(C(=O)O)c(CCN3C(=O)c4cccc([N+](=O)[O-])c4C3=O)c2c1	4	1	7	-1	-2	0	nt
O=C(O)c1ccccc1C(c1ccc(O)cc1)c1ccc(O)cc1	-2	-3	1	nt	-1	-2	nt
CCOC(=O)c1c(NC(=O)CSc2ncnc3ccccc23)sc(C(C)=O)c1C	5	4	16*	-9	10	-1	8
CCOC(=O)C1CCN(C2=NC(=O)/C(=C/c3ccc(OC)c(OC)c3)S2)CC1	-2	3	-2	nt	2	-3	nt
Cc1ccc(NC(=O)COC(=O)C2CC3C=CC2C3)cc1S(=O)(=O)N1CCCCC1 (stereo not drawn)	6	5	20*	-12	1	-2	33*
Cc1noc(NS(=O)(=O)c2ccc(NC(=O)c3oc4ccc(Cl)cc4c3C)cc2)c1C	25	9	28*	nt	-4	2	31*
C=CCOc1cccc(C(=O)N2CCC(CCC(=O)NC3CC3)CC2)c1	6	-6	23*	nt	5	-2	4
CCN(CC)S(=O)(=O)c1cccc(-c2nnc(SCc3nc4ccccc4s3)o2)c1	-7	0	14*	-10	-5	-6	21*
COc1ccccc1-n1cc(C(=O)NCC(=O)NCc2ccc(F)cc2)c2ccccc2c1=O	4	6	0	2	3	4	nt
Cc1cnc(C(=O)OCC(=O)N2C(C)CCCC2C)cn1 (stereo not drawn)	nt	nt	nt	nt	-1	nt	nt
O=c1ccc2ccc(Oc3ccc([N+](=O)[O-])cc3[N+](=O)[O-])cc2o1	58*	42*	40*	1	4	2	40*
O=C(C1CCCCC1)N1CCC(c2nc3c(nnn3Cc3c(F)cccc3Cl)c(=O)[nH]2)CC1	2	-1	4	-12	4	-4	nt
COc1ccc(C(=O)OC2CCN(C)CC2)cc1	3	-2	3	-6	-4	-6	nt
CC(NS(=O)(=O)c1ccc2c(c1)oc(=O)n2C)c1ccccc1 (stereo not drawn)	-1	4	-3	nt	-4	-5	nt
CCOC(=O)c1cnc(SCC(=O)Nc2ccc(N3CCOCC3)c(Cl)c2)nc1N	12	4	16*	-5	0	3	26*
SMILES	LYPLA2 counter	PME-1 inh	LYPLA1 inh	RBBP9 inh	PAD4 inh	Fam108B inh	LYPLA1 confirm
CCOc1cc(CN2CCCC(C(=O)c3cccc(C(F)(F)F)c3)C2)ccc1O (stereo not drawn)	-1	0	35*	-6	-1	-2	42*
COc1ccc(-n2nnnc2CNC(=O)C2CC(=O)N(c3ccc(Cl)cc3)C2)cc1 (stereo not drawn)	0	-7	0	nt	-2	2	nt
O=c1[nH]c(O)c(/C=C2\C=Nc3ccc(Br)cc32)[nH]1	8	17	36*	nt	-4	2	40*
COCCCC1CCN(C(=O)CCc2nnc(CCCCc3ccccc3)o2)CC1	8	-2	17*	-6	-3	0	17*
COC(=O)c1cccc(NC(=O)c2ccc3c(c2)C(=O)N(Cc2cccnc2)C3=O)c1	8	7	20*	nt	3	1	19*
CC1(OC(=O)c2cnc3ccccc3n2)C(=O)C=C2C=C(C3CC3)OC=C2C1=O (stereo not drawn)	76*	66*	58*	nt	38*	48*	27*
CCN(c1ccccc1)S(=O)(=O)c1ccc(OC)c(NC(=O)CN(C)C)c1	4	1	15*	-1	0	0	7
COc1ccc(CC(=O)Nc2ccc(S(=O)(=O)N3CCC(C)CC3)cc2)c(OC)c1	-3	-5	17*	nt	-2	nt	-5
O=C(O)c1ccc([N+](=O)[O-])c2c1C(=O)c1ccccc1C2=O	2	10	0	nt	-4	1	nt
COc1ccc(/C=N\NC(=O)c2sccc2C)cc1Cn1nc(C)cc1C	3	-6	0	nt	3	1	nt
CCOc1ccc(/C=N/Nc2cc(N3CCOCC3)nc(C)n2)c(O)c1	13	30*	30*	nt	-3	10	33*
CC1CN(Cc2cc(=O)oc3cc(O)c(Cl)cc23)CC(C)O1 (stereo not drawn)	20	3	16*	nt	-4	6	42*
COCCn1c(SCC(=O)NC2CCCC2)nnc1-c1ccco1	-2	-5	-1	nt	3	-1	nt
CCOC(=O)c1cccc(NC(=O)c2ccc(N(C)C)cc2)c1	6	3	1	0	1	5	nt
CCC(=O)OC1(C)C(=O)C=C2C=C(CCCCNC(=O)OC(C)(C)C)OC=C2C1=O (stereo not drawn)	1	4	-1	nt	-8	2	nt
